Data on ten molecules can be found in ChEMBL document CHEMBL3046492, “Synthesis, insecticidal, and acaricidal activities of novel 2-aryl-pyrrole derivatives containing ester groups” (2008).

What all share (format): functional
Experiment [1] concerns Mythimna separata. The experiment in a line: Insecticidal activity against fourth-instar larval stage of Mythimna separata (Oriental armyworm) in compound pretreated corn leaves assessed as mortality at 10 mg/kg at 25 +/-1 degC measured after 2 days.
In experiment [2] the test system is Culex pipiens pallens. The experiment in a line: Insecticidal activity against fourth-instar larval stage of Culex pipiens pallens (mosquito) assessed as mortality at 0.50 mg/kg at 25 +/-1 degC after 2 days. To be noted: 48 h. The gist of the method: (§1)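 Test solutions were prepared by adding 1 mL of each concentrated dilution to 99 mL water. Bioassays were run at 25 ± 1 °C on laboratory-reared insects.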

In experiment [3] the test system is Culex pipiens pallens. The experiment in a line: Insecticidal activity against fourth-instar larval stage of Culex pipiens pallens (mosquito) assessed as mortality at 0.25 mg/kg at 25 +/-1 degC after 2 days. To be noted: 48 h. The gist of the method:
as §1

The subject of experiment [4] is Mythimna separata. The experiment in a line: Insecticidal activity against fourth-instar larval stage of Mythimna separata (Oriental armyworm) in compound pretreated corn leaves assessed as mortality at 5 mg/kg at 25 +/-1 degC measured after 2 days.
The test system of experiment [5] is Tetranychus cinnabarinus. The experiment in a line: Acaricidal activity against adult Tetranychus cinnabarinus (carmine spider mite) in sieva bean plants assessed as mortality at 200 mg/kg treated for 3 secs measured after 2 days. Conditions: 48 h.
Experiment [6] has as its system Mythimna separata. The experiment in a line: Insecticidal activity against fourth-instar larval stage of Mythimna separata (Oriental armyworm) in compound pretreated corn leaves assessed as mortality at 20 mg/kg at 25 +/-1 degC measured after 2 days.
The subject of experiment [7] is Culex pipiens pallens. The experiment in a line: Insecticidal activity against fourth-instar larval stage of Culex pipiens pallens (mosquito) assessed as mortality at 0.10 mg/kg at 25 +/-1 degC after 2 days. Conditions: 48 h. In short, it runs like this: as §1
For experiment [8], the system named is Tetranychus cinnabarinus. The experiment in a line: Acaricidal activity against adult Tetranychus cinnabarinus (carmine spider mite) in sieva bean plants assessed as mortality at 100 mg/kg treated for 3 secs measured after 2 days. Conditions: 48 h.
Experiment [9] deals with Tetranychus cinnabarinus. The experiment in a line: Acaricidal activity against adult Tetranychus cinnabarinus (carmine spider mite) in sieva bean plants assessed as mortality at 50 mg/kg treated for 3 secs measured after 2 days. To be noted: 48 h.

A word on the mortality: it is the share of the test organisms that died.

Structures are written as SMILES.

For `N#Cc1c(Br)c(C(F)(F)F)n(COC(=O)c2ccc(N)cc2)c1-c1ccc(Cl)cc1`, the mortality at 10 mg/kg in experiment [1] worked out at 0%. The mortality at 0.5 mg/kg in experiment [2] stood at 100%. Besides, the mortality at 0.25 mg/kg in [3] came to 10%. Further, the mortality at 5 mg/kg in [4] amounted to 0%. In [5], the mortality at 200 mg/kg came to 0%. For the same molecule, the mortality at 20 mg/kg in [6] was 40%. Besides, the mortality at 0.1 mg/kg in experiment [7] was 10%.
With `COc1cccc(C(=O)OCn2c(-c3ccc(Cl)cc3)c(C#N)c(Br)c2C(F)(F)F)c1`, the mortality at 10 mg/kg in experiment [1] stood at 90%. Moreover, the mortality at 100 mg/kg in experiment [8] amounted to 65%. In addition, in experiment [2], the mortality at 0.5 mg/kg was 100%. In addition, in experiment [3], the mortality at 0.25 mg/kg was determined as 65%. In experiment [4], the mortality at 5 mg/kg came out at 0%. Further, the mortality at 200 mg/kg in experiment [5] amounted to 100%. Also, in experiment [9], the mortality at 50 mg/kg stood at 50%. Moreover, the mortality at 20 mg/kg in experiment [6] was found to be 100%. Also, the mortality at 0.1 mg/kg in experiment [7] was 50%.
With `N#Cc1c(Br)c(C(F)(F)F)n(COC(=O)c2cccc([N+](=O)[O-])c2)c1-c1ccc(Cl)cc1`, the mortality at 10 mg/kg in experiment [1] was found to be 0%. Further, the mortality at 100 mg/kg in experiment [8] is 94%. Further, the mortality at 0.5 mg/kg in experiment [2] was found to be 80%. Further, in experiment [3], the mortality at 0.25 mg/kg was found to be 40%. The mortality at 5 mg/kg in experiment [4] came to 0%. In addition, the mortality at 200 mg/kg in experiment [5] was determined as 98%. In addition, the mortality at 50 mg/kg in experiment [9] was 90%. The mortality at 20 mg/kg in [6] was 100%. Further, in experiment [7], the mortality at 0.1 mg/kg worked out at 30%.
Consider `N#Cc1c(Br)c(C(F)(F)F)n(COC(=O)C(=O)c2ccccc2)c1-c1ccc(Cl)cc1`, for which the mortality at 10 mg/kg in experiment [1] was found to be 60%. Further, the mortality at 100 mg/kg in experiment [8] is 88%. Further, the mortality at 5 mg/kg in experiment [4] amounted to 0%. Besides, the mortality at 200 mg/kg in [5] is 100%. The mortality at 50 mg/kg in experiment [9] came out at 79%. In addition, the mortality at 20 mg/kg in [6] amounted to 100%.
Take `N#Cc1c(Br)c(C(F)(F)F)n(COC(=O)c2cc([N+](=O)[O-])cc([N+](=O)[O-])c2)c1-c1ccc(Cl)cc1`: the mortality at 10 mg/kg in [1] is 0%. Also, in experiment [2], the mortality at 0.5 mg/kg came out at 100%. In addition, the mortality at 0.25 mg/kg in experiment [3] worked out at 100%. Further, the mortality at 5 mg/kg in [4] was found to be 0%. In experiment [5], the mortality at 200 mg/kg worked out at 0%. Further, in experiment [6], the mortality at 20 mg/kg is 100%. For the same molecule, the mortality at 0.1 mg/kg in [7] came out at 100%.
As for `CCOC(=O)OCn1c(-c2ccc(Cl)cc2)c(C#N)c(Br)c1C(F)(F)F`, the mortality at 10 mg/kg in experiment [1] amounted to 90%. Also, the mortality at 100 mg/kg in experiment [8] turned out to be 89%. The mortality at 0.5 mg/kg in experiment [2] turned out to be 100%. Further, the mortality at 0.25 mg/kg in [3] worked out at 100%. In addition, the mortality at 5 mg/kg in experiment [4] is 0%. Moreover, in experiment [5], the mortality at 200 mg/kg is 100%. In [9], the mortality at 50 mg/kg came to 84%. Besides, the mortality at 20 mg/kg in experiment [6] is 100%. The mortality at 0.1 mg/kg in experiment [7] was 100%.
`N#Cc1c(Br)c(C(F)(F)F)n(COC(=O)c2ccccc2Cl)c1-c1ccc(Cl)cc1`: in experiment [1], the mortality at 10 mg/kg was found to be 35%. For the same molecule, the mortality at 100 mg/kg in [8] came to 95%. The mortality at 0.5 mg/kg in experiment [2] is 100%. Further, the mortality at 0.25 mg/kg in experiment [3] came to 100%. For the same molecule, the mortality at 5 mg/kg in experiment [4] turned out to be 0%. For the same molecule, the mortality at 200 mg/kg in [5] was determined as 99%. Besides, in [9], the mortality at 50 mg/kg stood at 93%. Besides, the mortality at 20 mg/kg in [6] came out at 100%. Besides, the mortality at 0.1 mg/kg in experiment [7] is 100%.
Take `N#Cc1c(Br)c(C(F)(F)F)n(COC(=O)c2ccc(Cl)cc2)c1-c1ccc(Cl)cc1`: the mortality at 10 mg/kg in experiment [1] amounted to 100%. Further, the mortality at 100 mg/kg in [8] worked out at 100%. The mortality at 0.5 mg/kg in experiment [2] came to 100%. Moreover, the mortality at 0.25 mg/kg in [3] worked out at 20%. Further, the mortality at 5 mg/kg in experiment [4] came out at 10%. Moreover, the mortality at 200 mg/kg in experiment [5] was 100%. Moreover, in experiment [9], the mortality at 50 mg/kg turned out to be 100%. Further, the mortality at 20 mg/kg in [6] was determined as 100%. In experiment [7], the mortality at 0.1 mg/kg is 10%.
For `CCC(=O)OCn1c(-c2ccc(Cl)cc2)c(C#N)c(Br)c1C(F)(F)F`, the mortality at 10 mg/kg in experiment [1] was 90%. For the same molecule, the mortality at 100 mg/kg in [8] was 92%. The mortality at 0.5 mg/kg in [2] was found to be 100%. Also, the mortality at 0.25 mg/kg in experiment [3] came to 100%. Also, the mortality at 5 mg/kg in experiment [4] came out at 0%. Moreover, the mortality at 200 mg/kg in experiment [5] amounted to 100%. In addition, the mortality at 50 mg/kg in [9] worked out at 88%. Also, the mortality at 20 mg/kg in experiment [6] is 100%. Besides, the mortality at 0.1 mg/kg in experiment [7] is 100%.
As to `CC(C)C(=O)OCn1c(-c2ccc(Cl)cc2)c(C#N)c(Br)c1C(F)(F)F`, the mortality at 10 mg/kg in experiment [1] stood at 100%. Also, in experiment [8], the mortality at 100 mg/kg came to 100%. The mortality at 5 mg/kg in [4] worked out at 0%. The mortality at 200 mg/kg in experiment [5] was 100%. In addition, the mortality at 50 mg/kg in experiment [9] was 100%. In addition, in experiment [6], the mortality at 20 mg/kg came out at 100%.
